# From PubChem BioAssay
# Wee1 stabilizer: inhibitors of human Wee1 degradation. AID 1321. reporter increase, % at 5 µM. HeLa Luc-Wee1K328M stability, luciferase luminescence; 100% = proteasome inhibitor MG132 effect. 220,000 tested, 1.2% active;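 active means activation above the mean of all tested compounds plus 3 SD, set per screening run, cut at about 8.8% in these data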;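 further: cells exposed to compound for 20 h before luminescence read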
# proKLK7 act: proKLK7 (human) activation, primary screen | P49862 | purified proKLK7, EDANS-DABCYL substrate fluorescence; 100% is mature enzyme control, 0% vehicle | activation, % at 7 µM | 370,000 tested, 0.9% active | AID 652039;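 active means activation above the mean of all tested compounds plus 3 SD, computed per campaign excluding outliers beyond control limits, cut at about 13% in these data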
# Target sequence (P49862 whole entry, looked up): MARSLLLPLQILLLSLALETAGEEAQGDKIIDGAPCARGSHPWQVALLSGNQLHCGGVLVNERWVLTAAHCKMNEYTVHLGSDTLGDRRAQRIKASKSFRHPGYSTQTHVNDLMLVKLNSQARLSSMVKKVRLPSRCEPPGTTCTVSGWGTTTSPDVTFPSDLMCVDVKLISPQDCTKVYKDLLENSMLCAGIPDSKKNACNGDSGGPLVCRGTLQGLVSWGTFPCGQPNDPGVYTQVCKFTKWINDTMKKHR
# Runt-SMMHC FRET: Runt domain-CBFb-SMMHC interaction inhibition; Q01196+Q13951; Cerulean-Runt/Venus-CBFb-SMMHC FRET ratio 530/480, 1 h; inhibition, % at 20 µM; 220,000 tested, 0.74% active;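 active means mean inhibition across duplicate retests at 20 µM reaching about 50%, limit read from the data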;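 further: inhibitors lower the FRET ratio by blocking Runt binding to CBFb-SMMHC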
# Runt-CBFb FRET: Runt domain-CBFb interaction inhibition | Q01196+Q13951 | inhibition, % at 20 µM | 220,000 tested, 0.46% active | Cerulean-Runt/Venus-CBFb FRET ratio 530/480, 1 h;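 active means inhibition over about 50% at 20 µM in the single-dose screen, limit read from the data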
#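 System: Cerulean-labeled Runt domain protein | Quantity: 100 nM of each labeled protein | Schedule: 1 h compound exposure, room temperature | Detection: Fluorescence energy transfer, 422 nm excitation, 530/480 nm emission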
# AI-2 QS modul: modulates the Vibrio harveyi AI-2 quorum sensing system; activity change, % at 7.5 µM; 300,000 tested, 0.4% active; Vibrio harveyi JMH597 AI-2 luminescence/OD600 ratio, 9 h; stronger effect = lower value; strain lacks LuxN and CqsS sensors; 0 = neutral-control median; AID 2094; in the data active means activity change below about -75%, passing the limit was not always enough; inconclusive means no clear call, values can overlap the other calls;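 further: luminescence divided by OD600 gain over 9 h not by final OD600 alone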
# RanGTP-Impb inh: disruptors of Ran-importin-beta complex formation – biochemical, FRET, CFP-Ran, YFP-importin-beta, homogeneous, primary screen. cell-free CFP-Ran/YFP-importin-beta FRET ratio. inhibition, % (no concentration beside the values). 300,000 tested, 1.1% active;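 active means more than half of the replicate wells show a fall in the fluorescence ratio signal beyond about 16%, limit read from the data, passing the limit was not always enough; inconclusive means exactly half of the replicate wells pass the set limit; inactive means fewer than half of replicates pass the limit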
# KLK7 act conf: proKLK7 activation, confirmation; activation, % at 7 µM; 3,200 tested, 68% active; shares compounds with proKLK7 act; purified proKLK7, EDANS-DABCYL substrate fluorescence; scaled: vehicle 0, mature enzyme 100;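 active means activation, as change over the incubation, above the mean of all tested compounds plus 3 SD, cut at about 13% in these data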
# EDANS interfere: counter-screen for kallikrein-7 activators: EDANS-DABCYL optical interference | shares compounds with proKLK7 act | EDANS-DABCYL substrate fluorescence interference, no enzyme, 4 h; solvent 0%, active enzyme control 100% | activation, % at 7 µM | 3,200 tested, 80% active;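 active means activation above the all-compound mean plus 3 SD, ignoring values outside control-based bounds, cut at about 4.8% in these data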;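 further: value is the 4 h activation minus the activation read at time zero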
# EDANS interf: optically interferes with EDANS-DABCYL fluorescence, kallikrein-7 activator counter-screen | AID 720493 | EDANS-DABCYL peptide fluorescence interference, no enzyme | 250 tested, 20% active | shares compounds with proKLK7 act | EC50, µM;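 active means compounds that raise the fluorescence signal in this interference counterscreen, with EC50 at or below 10 µM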;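 further: intact quenched peptide substrate alone read at 355 nm excitation and 520 nm emission; signal is fluorescence gain from T0 to T4 after four hours at room temperature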
# A number is an active result; - = inactive; ? = inconclusive; . = no result shown; ! = a repeat was not active. Rows were chosen to be rich in hits. Some 2.9% of all compounds tested hit in one or more screens of this group.
SMILES,Wee1 stabilizer,proKLK7 act,Runt-SMMHC FRET,Runt-CBFb FRET,AI-2 QS modul,RanGTP-Impb inh,KLK7 act conf,EDANS interfere,others
CC(=O)Nc1ccc(NC(=O)c2c(C)nn(Cc3ccccc3)c2Cl)cc1,.,-,.,.,-,-,.,.,
COc1ccc(N2CCN(C(=O)c3ccccc3N(C)S(=O)(=O)c3ccc(C)cc3)CC2)cc1,.,-,.,.,-,-,.,.,
COc1ccc(S(=O)(=O)N2CCC(C(=O)NN3CCCCC3)CC2)cc1,.,-,.,.,.,.,.,.,
COc1cc(C2Nc3ccc4ccccc4c3C3=C2C(=O)CC(C)(C)C3)ccc1OCC(=O)O (configuration not stated),.,16.3,.,.,-,-,-,-,
COC(=O)C(C)Oc1ccc2cc(-c3ccccc3)c(=O)oc2c1 (configuration not stated),.,16,.,.,-,?,64,44,EDANS interf=-
COCCCNC(=O)C[C@H]1C[C@H](C(=O)N(C(C)C)C(C)C)[C@@]2(C)c3[nH]c4cc(-c5ccco5)ccc4c3CCN2C1=O,.,137,.,.,.,.,152,146,
Nc1ccc(C#Cc2ccc3oc4ccccc4c(=O)c3c2)cc1,.,-,.,.,-,-,.,.,
CC(=O)Nc1c2c3c(cccc3n(C)c1=O)C(=O)c1ccccc1-2,-,23,-,-,-,-,23,21,
COc1cc(/C=C/C(=O)OCC(=O)Nc2ccc3c(c2)OCCO3)ccc1OCC#N,-,38,-,-,-,-,128,110,
NS(=O)(=O)c1ccc(N=Cc2c(O)n(-c3nccs3)c(=O)c3ccccc23)cc1,-,23,-,-,-,-,18,20,
CCOC(=O)c1nn(-c2ccccc2)c(C#N)c1N,-,25,-,-,-,-,18,25,
Cc1sc2nc3ccc(NCc4ccco4)nn3c(=O)c2c1C,-,17,60,-,-,-,74,70,
O=C(c1ccc(C(F)(F)F)cc1)C1CCCN(C(=O)CN2CCCC2=O)C1 (configuration not stated),-,-,-,-,-,-,.,.,
CC(C)C[C@@H]1COc2cccc(N3CCN(Cc4ccccc4F)CC3)c2S(=O)(=O)N1,.,-,.,.,.,.,.,.,
COc1cccc(C2Nc3ccc4ccccc4c3C3=C2C(=O)CC(C)(C)C3)c1OCC(=O)O (configuration not stated),.,26.3,.,.,-,-,-,5.4,
COc1ccc(-c2[nH]nc3oc(=O)cc(C)c23)cc1,-,13,-,-,-,-,15,21,
COc1ccccc1N1C(=O)S/C(=C\c2cc(C)n(C)c2C)C1=O,-,24,-,-,-,-,32,80,
O=C(NCCCN1CCOCC1)c1cc2nc(-c3ccco3)cc(C(F)(F)F)n2n1,.,15,.,.,-,-,14,11,EDANS interf=-
CCOC(=O)c1cnn2c(C(F)(F)F)cc(-c3ccccc3)nc12,-,19,-,-,-,-,-,-,
COc1cc2c(cc1OC)C(SC)=NC(C)(C)C2,-,-,-,-,-,-,.,.,
O=C(O)c1cccc(CN2C(=O)SC(Nc3cccc4ccccc34)C2=O)c1 (configuration not stated),-,60,-,-,-,-,62,69,
CC(=O)c1cccc(OCc2cc(C(=O)NCc3nc(C)c(C)s3)no2)c1,.,-,.,.,-,-,.,.,
Nc1ccc(-c2nc3cc(N)ccc3o2)cc1,.,55,.,.,-,-,65,75,
CCOC(=O)c1c(C2CC2)csc1NC(=O)COC(=O)CCS(=O)(=O)c1ccc(C)cc1,-,-,-,-,-,-,.,.,
CCOC(=O)C(=NC1CCCCC1)NNc1cccc(C(F)(F)F)c1,-,-,-,-,-,-,.,.,
SMILES,Wee1 stabilizer,proKLK7 act,Runt-SMMHC FRET,Runt-CBFb FRET,AI-2 QS modul,RanGTP-Impb inh,KLK7 act conf,EDANS interfere,others
CC(=O)c1ccc(-c2nc3ccccc3n2C)o1,-,67,-,-,-,-,57,59,
CCC(N=c1cc(-c2ccc(OC)cc2)oc2ccc(C)cc12)C(=O)O (configuration not stated),-,36,-,-,-,-,61,72,
CCN(CC)CCCNC(=O)c1cc2cc(Cl)ccc2nc1N,.,17,.,.,.,.,26,25,
COCCCNC(=O)CC1C[C@H](C(=O)N2CCOCC2)[C@@]2(C)c3[nH]c4ccccc4c3CCN2C1=O (some centres not stated),.,-,.,.,.,.,.,.,
COc1ccc2[nH]c3c(=O)n(CCN4CCOCC4)cnc3c2c1,-,-,-,-,-,-,.,.,
CCOC(=O)c1cc2c(=O)n3ccccc3nc2n(CC(C)C)c1=NC(=O)c1ccco1,-,30,60,-,-,141,24,26,
Cc1cccn2cc(-c3c[nH]c4ccccc34)nc12,-,16,-,-,-,-,-,-,
O=C(O)CC1(CC(=O)Nc2ccccc2N2CCOCC2)CCCC1,-,-,-,-,-,-,.,.,
COc1cccc(NC(=S)NC2CC(C)CC(C)(C)C2)c1 (configuration not stated),.,-,.,.,.,.,.,.,
CCCCC[n+]1cccc2c3ccccc3ccc21,-,26,-,-,-,-,16,17,
COc1cccc(Nc2ccc(C(=O)O)cc2N)c1,.,30,.,.,-,-,-,-,
CC(=O)N1CCc2c(sc(NC(=O)Cc3ccccc3)c2C(N)=O)C1,.,-,.,.,-,-,.,.,
COc1ccc(O)c(C(=O)CC(=O)c2cccnc2)c1,.,55,.,.,.,.,229,235,
CCc1ccc(-c2cc(C(=O)O)c3ccccc3n2)s1,.,66,.,.,-,-,60,60,
COCCCn1c(C(=O)Nc2ccc3c(c2)OCO3)cc2c(=O)n3ccccc3nc21,.,-,.,.,-,-,.,.,
Cc1csc2nc3cc(C(N)=O)ccc3c(=O)n12,.,22,-,-,-,-,63,77,
Cc1ncc(CO)c(/C=N/NC(=O)c2ccccc2Br)c1O,-,28,64,-,-,-,-,-,
COc1ccccc1N1C(=O)S/C(=C\c2ccc(C)s2)C1=O,.,-,.,.,-,-,.,.,
CCOC(=O)c1cc2c(=O)n3ccccc3nc2n(C(C)C)c1=NC(=O)c1ccncc1,-,37,170,92,-,85,56,62,
CCN(CC)C(=O)CC[C@H]1CC[C@]2(CCCN(C(=O)c3ccco3)C2)O1,.,-,.,.,.,.,.,.,
O=C(O)c1ccc(Nc2nc(-c3ccccc3)nc3ccccc23)cc1,.,-,.,.,-,-,.,.,
COc1cccc(NC(=O)c2cc(-c3ccc(OC)cc3OC)nc3ccccc23)c1,.,67,.,.,-,-,-,-,
CCOC(=O)C1=C(C(=O)OCC)C2N(Cc3ccc(C#N)cc3)c3ccccc3[C@@]23C[C@@H](C(=O)OC)N(S(=O)(=O)c2cccs2)C3=N1 (some centres not stated),.,-,.,.,.,.,.,.,
